Test results taken from publication PMC8530978 (Bioorganic chemistry, 2021).

Key:
[1] = tested on: NCI sixty human tumor cell line panel; assay: NCI sixty human tumor cell line panel, single dose 10 μM; format: cell-based; conditions: Homo sapiens; for activity at 10 µM: read-out: Mean % growth at 10 μM
HCT 116 cells = assay: MTS reduction assay, antiproliferative activity on HCT 116; format: cell-based; conditions: Homo sapiens, HCT-116, 96 h
Outline: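 HCT116 cells grown in McCoy's 5A with 10% FBS (37 °C, 5% CO2), seeded at 3 × 10^3/well in triplicate and left to adhere overnight. Exposed to test compound at 0.01–100 μM, or DMSO, for 96 h. MTS reagent added for 2 h at 37 °C; absorbance read at 490 nm. Curves of log(concentration) vs response fitted with a variable Hill slope.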

HeLaM cells = assay: Flow cytometry cell cycle analysis; format: cell-based; conditions: for cells in G2/M: 48 hours, subG1 excluded (DMSO 10%); for subG1 population: 72 hr post treatment (DMSO 14%)
Outline: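 5 × 10^5 HeLaM cells plated, treated next day with test compound or DMSO for 24, 48 or 72 h. All cells (floating and attached) collected and fixed in 70% ethanol (final). […] 10 μg/ml, 30 min, 37 °C, then propidium iodide in PBS + 2% FBS. SubG1 gated; subG1 excluded before modeling live-cell cycle distribution.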

HDAC2 = HDAC2 (Homo sapiens, UniProt Q92769); assay: HDAC-Glo inhibitor testing with recombinant HDAC2; format: biochemical
[2] = tested on: acetylation of SMC3 in HeLaM cells; assay: Western blot of SMC3 acetylation in HeLaM cells; format: cell-based; conditions: overnight treatment
Outline: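 Acetylated SMC3 detected by immunoblot with an anti-acetyl-SMC3 antibody, HRP-conjugated secondary antibody and enhanced chemiluminescence, imaged on film.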

HDAC6 = molecular target: T1, HDAC6 (Homo sapiens, UniProt Q9UBN7); assay: HDAC-Glo inhibitor testing with recombinant HDAC6; format: biochemical
T1 sequence (Q9UBN7 1-1215): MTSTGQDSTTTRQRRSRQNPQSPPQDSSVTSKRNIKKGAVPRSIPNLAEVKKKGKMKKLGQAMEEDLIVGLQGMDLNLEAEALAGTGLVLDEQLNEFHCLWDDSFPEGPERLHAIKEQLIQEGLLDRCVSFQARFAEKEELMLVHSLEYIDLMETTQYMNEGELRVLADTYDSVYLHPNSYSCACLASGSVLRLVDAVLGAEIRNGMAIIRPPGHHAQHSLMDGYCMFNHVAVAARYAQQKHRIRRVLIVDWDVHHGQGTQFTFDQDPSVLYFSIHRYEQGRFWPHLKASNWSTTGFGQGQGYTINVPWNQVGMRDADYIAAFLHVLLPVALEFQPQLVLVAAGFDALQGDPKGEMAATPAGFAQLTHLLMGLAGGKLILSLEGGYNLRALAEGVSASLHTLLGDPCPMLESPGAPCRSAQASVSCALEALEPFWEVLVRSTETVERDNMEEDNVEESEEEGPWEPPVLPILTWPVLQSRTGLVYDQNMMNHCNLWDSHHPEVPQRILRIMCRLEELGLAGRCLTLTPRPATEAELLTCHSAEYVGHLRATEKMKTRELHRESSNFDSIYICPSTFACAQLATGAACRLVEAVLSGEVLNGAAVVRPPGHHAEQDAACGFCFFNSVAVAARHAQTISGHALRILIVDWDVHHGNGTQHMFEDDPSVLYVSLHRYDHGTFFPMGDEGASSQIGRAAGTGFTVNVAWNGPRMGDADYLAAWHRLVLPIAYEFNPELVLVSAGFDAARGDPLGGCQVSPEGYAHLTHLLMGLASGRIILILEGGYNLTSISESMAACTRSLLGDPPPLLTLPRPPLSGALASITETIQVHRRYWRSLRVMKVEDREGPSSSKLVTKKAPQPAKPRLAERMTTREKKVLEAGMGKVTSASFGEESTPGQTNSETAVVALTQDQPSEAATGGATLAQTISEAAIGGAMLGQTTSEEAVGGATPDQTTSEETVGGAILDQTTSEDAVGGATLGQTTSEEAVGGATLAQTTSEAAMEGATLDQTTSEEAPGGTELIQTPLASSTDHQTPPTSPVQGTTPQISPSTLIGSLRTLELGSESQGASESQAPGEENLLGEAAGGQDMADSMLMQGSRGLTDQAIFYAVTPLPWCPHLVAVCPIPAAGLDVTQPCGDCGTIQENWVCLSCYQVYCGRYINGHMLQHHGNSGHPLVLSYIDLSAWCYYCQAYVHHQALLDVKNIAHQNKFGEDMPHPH

HDAC1 = HDAC1 (Homo sapiens, UniProt Q13547); assay: HDAC-Glo inhibitor testing with recombinant HDAC1; format: biochemical
[3] = tested on: purified HDAC isoforms (HDAC1, 2, 3, 8 and HDAC6); assay: Single concentration; format: biochemical; conditions: 100 μM, HDAC1, 2, 3, 8 and 6
Outline: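 Recombinant HDAC1, 2, 3, 6 or 8 (1 μL of enzyme stock at 3, 1, 30, 35 or 70 ng/μL respectively) in HDAC-Glo buffer, incubated 3 h at room temperature with test compound in DMSO. HDAC-Glo reagent then added; luminescence read every 3 min for 30 min. Peak signal corrected against a no-enzyme background and divided by the no-inhibitor signal to give % activity remaining.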

NCI 60 cancer cell lines = assay: NCI dose response assay; format: cell-based, human
[4] = tested on: histone H3 acetylation and tubulin acetylation in HCT116 cells; assay: Western blot of histone H3 and tubulin acetylation in HCT116 cells; format: cell-based, human; conditions: HCT116, 24 h, IPEs up to highest concentration 25 μM
Outline: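 HCT116 cells (2 × 10^6 per T-25 flask) adhered overnight, then given test compound at 1, 10 or 25 μM, or DMSO, for 24 h. Lysed in RIPA; protein measured by BCA. Acetyl-histone H3 and acetyl-tubulin immunoblotted, detected with fluorescent secondary antibodies on an Odyssey scanner.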

[5] = tested on: mitotic spindle of HeLaM cells; format: cell-based; conditions: compound 10 μM + MG132 + ZM447439 (DMSO+MG132+ZM447439 3%)
HDAC8 = molecular target: T2, HDAC8 (Homo sapiens, UniProt Q9BY41); assay: HDAC-Glo inhibitor testing with recombinant HDAC8; format: biochemical; conditions: for remaining activity at 100 µM: read-out: HDAC8 activity remaining
T2 sequence (Q9BY41 1-377): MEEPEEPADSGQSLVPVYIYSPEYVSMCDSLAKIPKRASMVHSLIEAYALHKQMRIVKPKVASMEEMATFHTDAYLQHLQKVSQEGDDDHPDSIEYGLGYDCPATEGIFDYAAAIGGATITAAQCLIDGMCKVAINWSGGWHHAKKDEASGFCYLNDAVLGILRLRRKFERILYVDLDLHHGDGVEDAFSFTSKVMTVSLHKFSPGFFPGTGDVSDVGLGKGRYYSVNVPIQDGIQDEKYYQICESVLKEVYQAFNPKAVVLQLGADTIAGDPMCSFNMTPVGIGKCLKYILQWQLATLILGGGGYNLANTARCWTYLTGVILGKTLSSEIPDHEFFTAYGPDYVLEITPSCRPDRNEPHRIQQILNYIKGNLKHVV

HDAC3 = HDAC3 (Homo sapiens, UniProt O15379); assay: HDAC-Glo inhibitor testing with recombinant HDAC3; format: biochemical
[6] = molecular target: tubulin heterodimers, purified from porcine brain (Sus scrofa, UniProt P02554); assay: Turbidity-based tubulin polymerization assay; format: biochemical; conditions: 10 μM compound, 37 °C, exponential phase (DMSO 10 mOD/min)
tubulin heterodimers, purified from porcine brain, sequence (P02554 whole entry): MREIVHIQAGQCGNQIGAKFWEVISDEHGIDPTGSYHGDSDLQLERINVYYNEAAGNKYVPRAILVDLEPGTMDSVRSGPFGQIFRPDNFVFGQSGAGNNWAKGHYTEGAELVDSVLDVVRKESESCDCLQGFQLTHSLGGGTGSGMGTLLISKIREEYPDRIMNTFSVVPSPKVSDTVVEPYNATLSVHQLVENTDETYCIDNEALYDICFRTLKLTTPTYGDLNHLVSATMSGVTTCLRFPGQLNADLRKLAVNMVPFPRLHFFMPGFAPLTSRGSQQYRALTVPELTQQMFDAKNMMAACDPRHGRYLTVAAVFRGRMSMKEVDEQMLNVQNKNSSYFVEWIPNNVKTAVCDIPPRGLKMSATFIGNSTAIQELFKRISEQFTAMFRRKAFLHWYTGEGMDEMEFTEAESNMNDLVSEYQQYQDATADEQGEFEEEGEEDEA
tubulin heterodimers, purified from porcine brain, sequence (P02550 whole entry partner): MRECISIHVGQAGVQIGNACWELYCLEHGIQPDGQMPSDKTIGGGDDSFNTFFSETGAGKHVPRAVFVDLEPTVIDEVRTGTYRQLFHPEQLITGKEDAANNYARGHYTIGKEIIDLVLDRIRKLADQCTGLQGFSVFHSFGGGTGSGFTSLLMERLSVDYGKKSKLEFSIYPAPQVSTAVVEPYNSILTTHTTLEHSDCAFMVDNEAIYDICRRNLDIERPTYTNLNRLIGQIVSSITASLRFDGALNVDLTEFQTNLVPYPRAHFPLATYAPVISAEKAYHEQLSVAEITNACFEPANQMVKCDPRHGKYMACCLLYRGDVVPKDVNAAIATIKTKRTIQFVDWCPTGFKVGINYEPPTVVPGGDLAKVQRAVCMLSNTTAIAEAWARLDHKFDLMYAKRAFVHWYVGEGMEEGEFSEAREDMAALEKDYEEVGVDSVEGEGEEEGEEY

HDAC2, sequence (Q92769 whole entry): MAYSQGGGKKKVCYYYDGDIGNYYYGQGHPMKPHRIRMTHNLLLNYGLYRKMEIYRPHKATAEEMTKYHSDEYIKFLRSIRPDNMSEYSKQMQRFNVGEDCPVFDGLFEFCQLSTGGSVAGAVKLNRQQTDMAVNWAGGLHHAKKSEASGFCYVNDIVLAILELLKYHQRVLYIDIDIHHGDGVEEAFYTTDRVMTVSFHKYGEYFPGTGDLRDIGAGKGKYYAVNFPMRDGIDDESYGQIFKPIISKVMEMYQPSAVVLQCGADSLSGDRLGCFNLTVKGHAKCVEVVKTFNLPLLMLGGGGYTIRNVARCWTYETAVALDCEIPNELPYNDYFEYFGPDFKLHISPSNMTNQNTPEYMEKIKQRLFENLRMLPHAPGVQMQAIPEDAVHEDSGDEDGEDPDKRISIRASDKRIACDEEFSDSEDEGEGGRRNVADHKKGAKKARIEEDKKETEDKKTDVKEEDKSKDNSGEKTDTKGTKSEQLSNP
HDAC3, sequence (O15379 whole entry): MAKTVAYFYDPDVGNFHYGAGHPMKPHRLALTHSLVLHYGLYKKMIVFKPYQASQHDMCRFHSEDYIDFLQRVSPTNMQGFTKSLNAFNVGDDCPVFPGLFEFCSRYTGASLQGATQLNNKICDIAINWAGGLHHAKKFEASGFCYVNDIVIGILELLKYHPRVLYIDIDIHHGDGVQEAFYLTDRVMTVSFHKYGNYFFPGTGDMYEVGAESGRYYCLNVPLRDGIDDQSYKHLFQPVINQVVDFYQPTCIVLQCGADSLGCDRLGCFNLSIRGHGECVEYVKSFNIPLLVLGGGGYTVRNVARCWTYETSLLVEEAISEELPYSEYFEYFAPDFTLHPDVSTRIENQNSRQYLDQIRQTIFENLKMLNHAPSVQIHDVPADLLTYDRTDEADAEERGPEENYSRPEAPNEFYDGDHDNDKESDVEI
HDAC3, sequence (Q9Y618 395-489 partner limits assumed): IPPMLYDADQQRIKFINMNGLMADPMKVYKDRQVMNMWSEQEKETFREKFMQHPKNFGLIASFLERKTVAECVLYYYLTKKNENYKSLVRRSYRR
HDAC1, sequence (Q13547 whole entry, canonical isoform): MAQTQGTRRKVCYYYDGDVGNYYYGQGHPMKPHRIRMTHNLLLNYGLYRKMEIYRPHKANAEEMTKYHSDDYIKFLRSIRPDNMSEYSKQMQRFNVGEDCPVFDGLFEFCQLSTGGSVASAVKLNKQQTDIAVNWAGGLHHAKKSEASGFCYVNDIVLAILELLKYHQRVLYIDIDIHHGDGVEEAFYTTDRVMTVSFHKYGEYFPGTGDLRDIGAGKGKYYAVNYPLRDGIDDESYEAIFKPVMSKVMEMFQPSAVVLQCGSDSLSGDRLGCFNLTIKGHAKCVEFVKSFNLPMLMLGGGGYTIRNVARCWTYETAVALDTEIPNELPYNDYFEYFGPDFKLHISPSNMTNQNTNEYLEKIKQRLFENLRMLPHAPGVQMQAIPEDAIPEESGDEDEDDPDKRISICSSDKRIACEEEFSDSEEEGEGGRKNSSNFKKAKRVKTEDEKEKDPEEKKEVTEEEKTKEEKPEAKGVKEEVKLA

Row | SMILES | activity at 10 µM [1] [%] | GI50 (HCT 116 cells) [µM] | IC50 (HDAC2) [µM] | IC50 (HDAC6) [µM] | IC50 (HDAC1) [µM] | global histone H3 acetylation and tubulin acetylation [4] | IC50 (HDAC8) [µM] | remaining activity at 100 µM (HDAC8) [%] | IC50 (HDAC3) [µM] | further results
1 | Cc1ccc(NC(=O)Cc2ccc(/C=C/C(=O)c3ncc[nH]3)cc2)cc1 [IPE-3, (E)-2-(4-(3-(1H-Imidazol-2-yl)-3-oxoprop-1-en-1-yl)phenyl)-N-(p-tolyl)acetamide] | 41.3 | 6.85 | – | – | – | – | – | – | – | –
2 | O=C(Cc1ccc(/C=C/C(=O)c2ncc[nH]2)cc1)Nc1ccc(Cl)cc1 [IPE-8, (E)-2-(-4(3-(1H-imidazol-2-yl)-3-oxoprop-1-en-1-yl)phenyl)-N-(4-chlorophenyl)acetamide] | 21.1 | 5.14 | > 100 | > 100 | > 100 | – | – | – | – | cells in G2/M (HeLaM cells): 33%; subG1 population (HeLaM cells): 59%; SMC3 acetylation [2]: no effect on SMC3 acetylation; activity remaining, each HDAC isoform [3]: 20–80%
3 | O=C(Cc1ccc(/C=C/C(=O)c2ncc[nH]2)cc1)Nc1ccc(Br)cc1 [IPE-9, (E)-2-(-4(3-(1H-imidazol-2-yl)-3-oxoprop-1-en-1-yl)phenyl)-N-(4-bromophenyl)acetamide] | 17.9 | – | – | – | – | – | – | – | – | GI50, all but two of the cell lines each in the leukemia and colon cancer panels (NCI 60 cancer cell lines): sub-micromolar
4 | Cn1ccnc1C(=O)/C=C/c1ccc(CC(=O)Nc2ccccc2)cc1 [IPE-16, (E)-2-(4-(3-(1-Methyl-1H-imidazol-2-yl)-3-oxoprop-1-en-1-yl)phenyl)-N-phenylacetamide] | 15.9 | 5.91 | – | – | – | no increase in global histone acetylation or tubulin acetylation | – | – | – | spindle collapse [5]: phenotype was reproduced
5 | Cn1ccnc1C(=O)/C=C/c1ccc(CC(=O)Nc2ccc(F)cc2)cc1 [IPE-19, (E)-N-(4-Fluorophenyl)-2-(4-(3-(1-methyl-1H-imidazol-2-yl)-3-oxoprop-1-en-1-yl)phenyl)acetamide] | 33.1 | 6.56 | – | – | – | no increase in global histone acetylation or tubulin acetylation | – | – | – | –
6 | Cn1ccnc1C(=O)/C=C/c1ccc(CC(=O)Nc2ccc(S(F)(F)(F)(F)F)cc2)cc1 [IPE-22, (E)-2-(4-(3-(1-Methyl-1H-imidazol-2-yl)-3-oxoprop-1-en-1-yl)phenyl)-N-(4-(pentafluoro-λ^6-sulfanyl)phenyl)acetamide] | -18.8 | – | > 200 | > 200 | > 200 | – | 3 ± 0.2 | 20 to 60 | > 200 | fold selectivity for HDAC8 compared to the other isoforms (HDAC8; from IC50 values, other isoforms >200 μM): ≥ 67 fold; inhibition at 10 µM ([1]; read-out: growth inhibition at 10 μM): 100%; spindle collapse [5]: phenotype was reproduced; GI50, all leukemia cell lines (NCI 60 cancer cell lines): upper nanomolar
7 | Cn1ccnc1C(=O)/C=C/c1ccc(CC(=O)Nc2cc(F)c(F)c(F)c2)cc1 [IPE-24, (E)-2-(4-(3-(1-methyl-1H-imidazol-2-yl)-3-oxoprop-1-en-1-yl)phenyl)-N-(3,4,5-trifluorophenyl)acetamide] | 22.7 | – | > 200 | > 200 | > 200 | – | 13 ± 1 | 20 to 60 | > 200 | GI50, all leukemia cell lines (NCI 60 cancer cell lines): upper nanomolar
8 | Cn1ccnc1C(=O)/C=C/c1ccc(CC(=O)Nc2c(F)c(F)c(F)c(F)c2F)cc1 [IPE-25, (E)-2-(4-(3-(1-methyl-1H-imidazol-2-yl)-3-oxoprop-1-en-1-yl)phenyl)-N-(perfluorophenyl)acetamide] | 61.4 | – | 8.9 ± 0.6 | 8.6 ± 4.9 | 12 ± 1 | – | 9 ± 0.5 | – | 16 ± 1 | –
9 | Cn1ccnc1C(=O)/C=C/c1ccc(CC(=O)Nc2cc(C(F)(F)F)cc(C(F)(F)F)c2)cc1 [IPE-26, (E)-N-(3,5-bis(trifluoromethyl)phenyl)-2-(4-(3-(1-methyl-1H-imidazol-2-yl)-3-oxoprop-1-en-1-yl)phenyl)acetamide] | 69 | – | > 100 | > 100 | > 200 | – | 15 ± 1 | 20 to 60 | > 200 | –
10 | C#Cc1ccc(NC(=O)Cc2ccc(/C=C/C(=O)c3nccn3C)cc2)cc1 [IPE-27, (E)-N-(4-Ethynylphenyl)-2-(4-(3-(1-methyl-1H-imidazol-2-yl)-3-oxoprop-1-en-1-yl)phenyl)acetamide] | 53.5 | – | > 100 | > 100 | > 100 | – | 12 ± 1 | 20 to 60 | > 100 | –
11 | Nc1ccccc1NC(=O)c1ccc(CNC(=O)OCc2cccnc2)cc1 [MS275, reference compound] | – | – | – | – | – | dramatically increased | – | – | – | –
12 | O=C(CCCCCCC(=O)Nc1ccccc1)NO [SAHA, reference compound] | – | – | – | – | – | dramatically increased | – | – | – | cells in G2/M (HeLaM cells): 8.2%; subG1 population (HeLaM cells): 37%; spindle collapse [5]: did not produce the same aberrant spindle
13 | CC(=O)O[C@H]1C(=O)[C@@]2(C)[C@H]([C@H](OC(=O)c3ccccc3)[C@]3(O)C[C@H](OC(=O)[C@H](O)[C@@H](NC(=O)c4ccccc4)c4ccccc4)C(C)=C1C3(C)C)[C@]1(OC(C)=O)CO[C@@H]1C[C@@H]2O [Taxol, reference compound] | – | – | – | – | – | – | – | – | – | Vmax of tubulin polymerization [6]: higher Vmax than DMSO
